The values below come from ChEMBL document CHEMBL4706565, “Anti-glioma effects of 2-aminothiophene-3-carboxamide derivatives, ANO1 channel blockers” (Eur J Med Chem, 2020).

For assay [1], the system named is U-251. Put plainly: Synergistic antiproliferative activity against human U251 cells assessed as combination index at compound:temozolomide concentration ratio of 1:1 in presence of temozolomide by Chou-Talalay method. The class given is functional. A digest of the protocol:
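U251 proliferation measured with CellTiter-Glo across full titrations of an ANO1 inhibitor combined with temozolomide. Combination index calculated by the Chou-Talalay method.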

The target in assay [2] is T1, Anoctamin-1 (Mus musculus) (UniProt Q8BHY3).
T1 sequence (whole entry): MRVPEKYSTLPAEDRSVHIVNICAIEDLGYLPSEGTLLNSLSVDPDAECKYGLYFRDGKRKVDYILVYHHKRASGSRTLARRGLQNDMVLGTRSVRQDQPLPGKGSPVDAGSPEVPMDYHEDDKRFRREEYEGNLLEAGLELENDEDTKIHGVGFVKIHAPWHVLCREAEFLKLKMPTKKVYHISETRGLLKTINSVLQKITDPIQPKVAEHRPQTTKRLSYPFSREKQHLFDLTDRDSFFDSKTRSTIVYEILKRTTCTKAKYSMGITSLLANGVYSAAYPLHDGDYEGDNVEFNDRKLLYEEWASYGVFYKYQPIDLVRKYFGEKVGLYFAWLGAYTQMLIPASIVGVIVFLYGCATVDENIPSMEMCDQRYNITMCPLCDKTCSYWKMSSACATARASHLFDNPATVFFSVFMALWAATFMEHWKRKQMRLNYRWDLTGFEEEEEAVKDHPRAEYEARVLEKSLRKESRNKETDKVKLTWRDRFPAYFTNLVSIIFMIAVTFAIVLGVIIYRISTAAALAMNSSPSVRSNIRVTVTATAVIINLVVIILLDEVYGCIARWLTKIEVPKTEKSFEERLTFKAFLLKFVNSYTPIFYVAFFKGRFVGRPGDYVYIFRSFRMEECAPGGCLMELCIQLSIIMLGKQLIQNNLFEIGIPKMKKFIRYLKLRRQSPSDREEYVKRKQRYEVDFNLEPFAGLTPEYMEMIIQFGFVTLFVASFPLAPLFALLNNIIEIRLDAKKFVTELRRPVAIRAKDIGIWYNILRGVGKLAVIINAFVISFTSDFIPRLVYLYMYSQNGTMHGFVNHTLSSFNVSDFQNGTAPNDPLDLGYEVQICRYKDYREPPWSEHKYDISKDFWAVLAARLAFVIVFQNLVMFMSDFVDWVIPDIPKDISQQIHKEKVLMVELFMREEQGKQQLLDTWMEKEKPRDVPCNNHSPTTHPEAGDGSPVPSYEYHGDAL
As to the kind of experiment: Reversible inhibition of GFP-fused mouse ANO1 channel expressed in HEK293A cells assessed as channel current amplitude at 10 uM at membrane potential of +80 mV measured after drug wash-out by patch clamp electrophysiology assay. Particulars: HEK293-A. The class given is cell-based. More on the design: scale not given: the % may be the effect or the level left. In short, it runs like this: (§1)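 Whole-cell recording at room temperature in HEK293A cells transfected with GFP-mANO1, GFP-mANO2 or GFP-mTTYH1. 1 s ramps from +80 to -80 mV, holding potential -10 mV. For ANO1/ANO2: pipette CsCl 146 mM with Ca-EGTA-NMDG, pH 7.3; bath NaCl-based, pH 7.3. For TTYH1: Tris-aspartate pipette (pH 7.2) and Tris-HCl bath (pH 7.4), with […] and BaCl2 added to block K+ channels, and hypotonic (220 mOsm/kg) bath. Washout recordings assessed reversibility.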
For orientation: The patch-clamp technique gives a direct electrical read-out from membranes.

The subject of assay [3] is U-251. Put plainly: Antiproliferative activity against human U251 cells overexpressing ANO1 assessed as reduction in cell viability in presence of temozolomide measured after 72 hrs by Celltiter-glo assay. The class given is functional. On the technique in general: ATP-based viability assays read luminescence as a measure of living cells.
The target in assay [4] is T1, Anoctamin-1 (Mus musculus). As to the kind of experiment: Irreversible inhibition of GFP-fused mouse ANO1 channel expressed in HEK293A cells assessed as inhibition of channel current amplitude at 10 uM at membrane potential of +80 mV measured after drug wash-out by patch clamp electrophysiology assay. Particulars: HEK293-A. The class given is cell-based. A digest of the protocol: as §1

Active and inactive are the calls of the source. The calls are words filed in the database; no cut-off is given here.

With `CC(C)(C)C(=O)Nc1sc2c(c1C(N)=O)CCC(C(C)(C)C)C2` (centres undefined), in the assay with U-251 [1], the CI amounted to 0.63. Also, the Activity in assay [2] amounted to 85.8%. Also, in the assay on U-251 [3], the GI50 turned out to be 5.32 µM.
Regarding `NC(=O)c1c(NC(=S)NC(=O)c2ccc(Cl)cc2)sc2c1CCC2`, the inhibition entry in assay [4] is “Active”.

What is called GI50 is the concentration at which growth is held to half of that of the control.
